Measurements collected from several papers.
Each line is one published result; the experiments were not run side by side.
Target: Calcium/calmodulin-dependent protein kinase type II subunit beta (CAMK2B, Homo sapiens, UniProt Q13554)

Structure (SMILES)	observed	action	technique	tested at	quantity	result
Cc1cnc(NC2CCOCC2)nc1-n1cnc(C(=O)NC(CN)c2cc(F)cc(Cl)c2)c1 (stereo not drawn)	enzyme activity	inhibitor	radiometric	1 µM	remaining activity	87%
CS(=O)(=O)CCNCc1ccc(-c2ccc3ncnc(Nc4ccc(OCc5cccc(F)c5)c(Cl)c4)c3c2)o1	cell-free assay			0.5 µM	remaining signal	93.8%
C[C@@H]1CN(c2cc(-c3nn(C)c4ccc(OC5(C)CC5)cc34)ncn2)C[C@H](C)O1	cell-free assay		competition with immobilised ligand	1 µM	remaining binding	96%
Oc1ccc(-c2nc(-c3ccncc3)c(-c3ccc(F)cc3)[nH]2)cc1	cell-free assay			0.5 µM	remaining signal	96.4%
Cc1ncc([N+](=O)[O-])n1C(=NO)c1ccccc1C(F)(F)F	enzyme activity	inhibitor		10 µM	inhibition	13.6%
Cc1ccc(NC(=O)c2ccc(C)c(C(F)(F)F)c2)cc1C#Cc1nn(C2CCC(O)CC2)c2ncnc(N)c12 (stereo not drawn)	cell-free assay			10 µM	remaining signal	85%
COc1cc(Nc2c(C#N)cnc3cc(OCCCN4CCN(C)CC4)c(OC)cc23)c(Cl)cc1Cl	cell-free assay			0.5 µM	remaining signal	86.2%
CCN(CC)CCNC(=O)c1c(C)[nH]c(/C=C2\C(=O)Nc3ccc(F)cc32)c1C	enzyme activity	inhibitor		10 µM	inhibition	91%
CCN(CC)c1ccc(C2=NNC(=O)CC2C)cc1[N+](=O)[O-] (stereo not drawn)	enzyme activity	inhibitor		10 µM	remaining activity	96%
CN1CC(Oc2cnc(C#N)cc2-c2ccn3nc(NC(=O)C4CC4)cc3c2)C1	enzyme activity	inhibitor		1 µM	inhibition	-1%
CNC(=O)c1cc(Oc2ccc(NC(=O)Nc3ccc(Cl)c(C(F)(F)F)c3)cc2)ccn1	enzyme activity	inhibitor		10 µM	inhibition	50%
CCCCNc1ncc2c(-c3ccc(F)cc3)nn(C[C@H]3CC[C@H](N)CC3)c2n1	target engagement in cells	inhibitor	chemoproteomics	20 mM	inhibition	29%
O=C(Nc1cnn(-c2csc(C(=O)NC3COC3)c2)c1)Nc1c(F)cccc1Cl	enzyme activity	inhibitor		5 µM	remaining activity	99.1%
COc1cc2ncnc(Nc3ccc(Oc4ccccc4)cc3C)c2cc1OC	enzyme activity	inhibitor		1 µM	inhibition	8%
CCN(CC)CCNC(=O)c1c(C)[nH]c(/C=C2\C(=O)Nc3ccc(Cl)cc32)c1C	enzyme activity	inhibitor		0.5 µM	remaining activity	27.3%
CC(C)c1ccc(NC(=O)c2cccs2)c(-c2nc3ccccc3[nH]c2=O)c1	enzyme activity	inhibitor		1 µM	activity vs control	108%
O=C(O)[C@H]1[C@H](Cn2nnc3ccccc3c2=O)CC[C@@H]1C(=O)c1ccc(OCCC2CCOCC2)cc1	cell-free assay		competition with immobilised ligand	1 µM	remaining binding	100%
COc1cc(-c2cc(-c3ccc(N4CCNCC4)cc3)cnc2C)cc(OC)c1OC	enzyme activity	inhibitor		1 µM	inhibition	1%
Nc1c(C(=O)NCc2ccc(C(=O)NCCCC3CCCCC3)cc2)cnn1-c1ccccc1	cell-free assay		competition with immobilised ligand	0.1 µM	remaining binding	100%
Cc1ccc(Nc2nccc(N(C)c3ccc4c(C)n(C)nc4c3)n2)cc1S(N)(=O)=O	enzyme activity	inhibitor		0.3 µM	inhibition	15%
CCC(=O)N[C@@H]1CC[C@H](C(=O)N(C)c2ccc(-c3nc4ccccc4o3)cc2)C1	cell-free assay		competition with immobilised ligand	1 µM	remaining binding	100%
C[S+]([O-])c1ccc(-c2nc(-c3ccncc3)c(-c3ccc(F)cc3)[nH]2)cc1 (stereo not drawn)	cell-free assay			0.5 µM	remaining signal	97.6%
COc1ccc2c(c1)O[C@H](c1ccc(OC)c(OC)c1)C[C@@H]2NC(=O)C1(c2ccc3c(c2)OC(F)(F)O3)CC1	cell-free assay		competition with immobilised ligand	1 µM	remaining binding	88%
CC(C)(C)c1nc(-c2cccc(NS(=O)(=O)c3c(F)cccc3F)c2F)c(-c2ccnc(N)n2)s1	enzyme activity	inhibitor	radiometric	1 µM	remaining activity	78%
CS(=O)(=O)N1CCCC(NC(=O)[C@H](CCC2CCCCC2)NC(=O)c2ccc(CNc3ncnc4c3nnn4-c3ccccc3)cc2)C1 (stereo partly drawn)	cell-free assay		competition with immobilised ligand	0.1 µM	remaining binding	100%
Cc1ccc(C(=O)NCc2ccsc2)cc1C#Cc1cn(C(C)C)c2ncnc(N)c12	enzyme activity	inhibitor		1 µM	activity vs control	95%
CCCCN(CCCC)C(=O)CN1C[C@@H](c2cc(OC)c3c(c2)OCO3)[C@H](C(=O)O)[C@H]1CC(C)(C)CCC	cell-free assay		competition with immobilised ligand	1 µM	remaining binding	100%
O=c1c2ccccc2[nH]c(=S)n1CCN1CCC(=C(c2ccc(F)cc2)c2ccc(F)cc2)CC1	enzyme activity	inhibitor		0.5 µM	remaining activity	102%
Cc1nc(Cc2cccc(C(F)(F)F)c2)sc1-c1ccc(C(N)=O)nc1	cell-free assay		competition with immobilised ligand	1 µM	remaining binding	100%
CCCOc1ccc(OC)c(F)c1C(=O)c1ccc(C(=O)N[C@@H]2CNC[C@H]2NC(=O)c2ccc3[nH]ncc3c2)cc1	enzyme activity	inhibitor		10 µM	remaining activity	53%
